In brackets after ≈: the same amount, converted by molar mass. A value given as a limit tells only on which side of the number the result lay.

Data set [1] has as its system Staphylococcus aureus. Nature of the data set: Antibacterial activity against multidrug-resistant Staphylococcus aureus WIS cultured in MHB medium assessed as reduction in bacterial growth incubated for 24 hrs by microdilution susceptibility test. It counts as functional. The gist of the method:
(§1)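 Broth microdilution per CLSI M07-A9 (modified). Working solutions made from concentrated DMSO stocks kept at r.t., diluted in double-distilled water, final DMSO <1%. Inoculum 1–1.2 x 10⁶ cells/mL in Mueller-Hinton broth, mixed 1:1 with compound. 37 °C, 24 h, four parallels. Read as OD₆₀₀. Where precipitation left residual OD, the point of major OD decrease was taken as the inhibitory concentration.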

The test system of data set [2] is Escherichia coli. Nature of the data set: Antibacterial activity against multidrug-resistant Escherichia coli 50639799 producing Verona integron encoded metallo beta-lactamse-29 cultured in MHB medium assessed as reduction in bacterial growth incubated for 24 hrs by microdilution susceptibility test. The data set is classed as functional. The conditions noted are these: Escherichia coli, 50639799, 24 h. A digest of the protocol:
as §1

Data set [3] has as its system Corynebacterium glutamicum. Put plainly: Antibacterial activity against Corynebacterium glutamicum ATCC 13032 cultured in MHB medium assessed as no bacterial growth incubated at 20 degC for 24 hrs by microdilution susceptibility test. It counts as functional. The conditions noted are these: ATCC 13032, 24 h. The gist of the method: (§2)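 Broth microdilution per CLSI M07-A9 with modifications. Inoculum about 2.5–3 x 10⁴ cells/mL in Mueller-Hinton broth, mixed 1:1 with test derivative. DMSO stocks diluted in double-distilled water, final DMSO <1%. Incubation 24 h at 37 °C (20 °C for C. glutamicum). Growth and sterility controls included; oxytetracycline reference.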
Background: Dilution methods test growth across graded concentrations, often in twofold steps.

A short description of data set [4]: Selectivity index, ratio of EC50 for hemolytic activity against human RBC to MIC for antibacterial activity against Escherichia coli ATCC 25922. The conditions noted are these: human red blood cells (RBC). It counts as toxicity. A digest of the protocol:
(§3)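 Selectivity index is the RBC haemolysis EC50 divided by the MIC against the E. coli or S. aureus reference strain.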

Data set [5] relates to Acinetobacter baumannii. Nature of the data set: Antibacterial activity against multidrug-resistant Acinetobacter baumannii K47-42 producing oxcillinase-23 cultured in MHB medium assessed as reduction in bacterial growth incubated for 24 hrs by microdilution susceptibility test. The data set is classed as functional. The conditions noted are these: K47-42, 24 h. The gist of the method:
as §1

Data set [6] has as its system Klebsiella pneumoniae. Nature of the data set: Antibacterial activity against multidrug-resistant Klebsiella pneumoniae 50667959 producing Verona integron encoded metallo beta-lactamse-1 cultured in MHB medium assessed as reduction in bacterial growth incubated for 24 hrs by microdilution susceptibility test. The data set is classed as functional. The conditions noted are these: Klebsiella pneumoniae, 50667959, 24 h. The gist of the method: as §1

For data set [7], the system named is Staphylococcus aureus. Nature of the data set: Antibacterial activity against multidrug-resistant Staphylococcus aureus IHT 99040 cultured in MHB medium assessed as reduction in bacterial growth incubated for 24 hrs by microdilution susceptibility test. The data set is classed as functional. The conditions noted are these: IHT 99040, 24 h. A digest of the protocol: as §1

Data set [8] relates to Pseudomonas aeruginosa. Nature of the data set: Antibacterial activity against multidrug-resistant Pseudomonas aeruginosa K44-24 producing imipenem-type carbapenemase-14 cultured in MHB medium assessed as reduction in bacterial growth incubated for 24 hrs by microdilution susceptibility test. The data set is classed as functional. The conditions noted are these: K44-24, 24 h. The gist of the method:
as §1

Data set [9] deals with Escherichia coli. Nature of the data set: Antibacterial activity against multidrug-resistant Escherichia coli 50579417 producing oxcillinase-48 cultured in MHB medium assessed as reduction in bacterial growth incubated for 24 hrs by microdilution susceptibility test. The conditions noted are these: Escherichia coli, 50579417, 24 h. It counts as functional. A digest of the protocol: as §1

The test system of a further data set is Erythrocyte. Put plainly: Hemolytic activity against human RBC incubated for 1 hr. The data set is classed as cell-based. The gist of the method: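 Heparinized human blood washed three times in warm PBS and set to 10% hct. Erythrocytes at 1% v/v final, with compound in PBS (DMSO <1%), shaken 1 h at 37 °C and then centrifuged. Supernatant absorbance read at 405 and 545 nm after PBS background subtraction. Haemolysis taken relative to 1% Triton X-100. Three independent replicates, EC50 averaged.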

Data set [10] has as its system Pseudomonas aeruginosa. Nature of the data set: Antibacterial activity against multidrug-resistant Pseudomonas aeruginosa 50692172 producing New Delhi metallo-beta-lactamase-1 cultured in MHB medium assessed as reduction in bacterial growth incubated for 24 hrs by microdilution susceptibility test. It counts as functional. The conditions noted are these: Pseudomonas aeruginosa, 50692172, 24 h. A digest of the protocol:
as §1

The subject of data set [11] is Pseudomonas aeruginosa. Nature of the data set: Antibacterial activity against multidrug-resistant Pseudomonas aeruginosa 50692520 producing Verona integron encoded metallo beta-lactamse cultured in MHB medium assessed as reduction in bacterial growth incubated for 24 hrs by microdilution susceptibility test. The conditions noted are these: Pseudomonas aeruginosa, 50692520, 24 h. The data set is classed as functional. A digest of the protocol: as §1

Data set [12] concerns Klebsiella pneumoniae. Put plainly: Antibacterial activity against multidrug-resistant Klebsiella pneumoniae K47-25 producing carbapenemase-2 cultured in MHB medium assessed as reduction in bacterial growth incubated for 24 hrs by microdilution susceptibility test. The data set is classed as functional. The conditions noted are these: K47-25, 24 h. The gist of the method:
as §1

Data set [13] deals with Enterococcus faecium. Put plainly: Antibacterial activity against multidrug-resistant Enterococcus faecium 50901530 cultured in BHIB medium assessed as reduction in bacterial growth incubated for 24 hrs by microdilution susceptibility test. The data set is classed as functional. The conditions noted are these: Enterococcus faecium, 50901530, 24 h. A digest of the protocol: (§4)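 Enterococci grown in Brain Heart Infusion broth, otherwise broth microdilution per CLSI M07-A9 (modified). Concentrated DMSO stocks kept at r.t. and diluted in double-distilled water, final DMSO <1%. Inoculum 1–1.2 x 10⁶ cells/mL mixed 1:1 with compound. 37 °C, 24 h, four parallels. OD₆₀₀ read-out, lowest concentration with no growth.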

Data set [14] is described as follows: Selectivity index, ratio of EC50 for hemolytic activity against human RBC to MIC for antibacterial activity against Staphylococcus aureus ATCC 9144. The data set is classed as toxicity. The conditions noted are these: human red blood cells (RBC). The gist of the method: as §3
Data set [15] relates to Klebsiella pneumoniae. Put plainly: Antibacterial activity against multidrug-resistant Klebsiella pneumoniae K66-45 producing New Delhi metallo-beta-lactamase-1 cultured in MHB medium assessed as reduction in bacterial growth incubated for 24 hrs by microdilution susceptibility test. The conditions noted are these: K66-45, 24 h. The data set is classed as functional. A digest of the protocol: as §1

Data set [16] concerns Klebsiella pneumoniae. Put plainly: Antibacterial activity against multidrug-resistant Klebsiella pneumoniae 50531633 producing New Delhi metallo-beta-lactamase-1 and oxcillinase-181 cultured in MHB medium assessed as reduction in bacterial growth incubated for 24 hrs by microdilution susceptibility test. The data set is classed as functional. The conditions noted are these: Klebsiella pneumoniae, 50531633, 24 h. A digest of the protocol: as §1

Data set [17] has as its system Acinetobacter baumannii. Put plainly: Antibacterial activity against multidrug-resistant Acinetobacter baumannii K55-13 producing oxcillinase-24 cultured in MHB medium assessed as reduction in bacterial growth incubated for 24 hrs by microdilution susceptibility test. The data set is classed as functional. The conditions noted are these: K55-13, 24 h. A digest of the protocol: as §1

In data set [18] the test system is Pseudomonas aeruginosa. Nature of the data set: Antibacterial activity against Pseudomonas aeruginosa PA01 DSM 19880 (ATCC 15692) cultured in MHB medium assessed as no bacterial growth incubated at 37 degC for 24 hrs by microdilution susceptibility test. It counts as functional. The conditions noted are these: PAO1 DSM 19880 (ATCC 15692). A digest of the protocol:
as §2

The subject of data set [19] is Escherichia coli. Nature of the data set: Antibacterial activity against multidrug-resistant Escherichia coli 50857972 producing imipenem-type carbapenemase-26 cultured in MHB medium assessed as reduction in bacterial growth incubated for 24 hrs by microdilution susceptibility test. The conditions noted are these: Escherichia coli, 50857972, 24 h. It counts as functional. A digest of the protocol: as §1

Data set [20] deals with Acinetobacter baumannii. Nature of the data set: Antibacterial activity against multidrug-resistant Acinetobacter baumannii K44-35 producing oxcillinase-23 cultured in MHB medium assessed as reduction in bacterial growth incubated for 24 hrs by microdilution susceptibility test. The data set is classed as functional. The conditions noted are these: K44-35, 24 h. A digest of the protocol:
as §1

Data set [21] concerns Escherichia coli. Nature of the data set: Antibacterial activity against multidrug-resistant Escherichia coli 50739822 producing New Delhi metallo-beta-lactamase-1 cultured in MHB medium assessed as reduction in bacterial growth incubated for 24 hrs by microdilution susceptibility test. It counts as functional. The conditions noted are these: Escherichia coli, 50739822, 24 h. A digest of the protocol: as §1

The subject of data set [22] is Enterococcus faecium. Put plainly: Antibacterial activity against multidrug-resistant Enterococcus faecium 50758899 cultured in BHIB medium assessed as reduction in bacterial growth incubated for 24 hrs by microdilution susceptibility test. It counts as functional. The conditions noted are these: Enterococcus faecium, 50758899, 24 h. A digest of the protocol: as §4

In the case of `NCCNC(=O)C(CN)(Cc1ccccc1C(F)(F)F)Cc1ccccc1C(F)(F)F`, the minimal inhibitory concentration (MIC) (usually the least concentration at which growth counts as inhibited) with Staphylococcus aureus [1] was > 32 µg/mL; with Escherichia coli [2] it was > 32 µg/mL; in data set [3], 8 µg/mL (≈ 17.9 µM); with Acinetobacter baumannii [5] it was > 32 µg/mL; in the data set on Klebsiella pneumoniae [6], > 32 µg/mL; with Staphylococcus aureus [7], 32 µg/mL (≈ 71.5 µM). In addition, the MIC in the data set with Pseudomonas aeruginosa [8] was > 32 µg/mL; in the data set on Escherichia coli [9], > 32 µg/mL; in the data set with Pseudomonas aeruginosa [10], > 32 µg/mL; with Pseudomonas aeruginosa [11], > 32 µg/mL; with Klebsiella pneumoniae [12] it was > 32 µg/mL; with Enterococcus faecium [13], 32 µg/mL (≈ 71.5 µM). Also, the MIC is > 32 µg/mL in the data set on Klebsiella pneumoniae [15]; > 32 µg/mL in the data set with Klebsiella pneumoniae [16]; > 32 µg/mL in the data set with Acinetobacter baumannii [17]; 64 µg/mL (≈ 143 µM) in the data set with Pseudomonas aeruginosa [18]; > 32 µg/mL in the data set on Escherichia coli [19]; > 32 µg/mL with Acinetobacter baumannii [20]. The MIC in the data set on Escherichia coli [21] and in the data set on Enterococcus faecium [22] was > 32 µg/mL throughout. The selectivity ratio in data set [4] and in data set [14] was 10 each time. Further, it took 312 µg/mL (≈ 697 µM) to reach a half-maximal effect in the data set on Erythrocyte (EC50).

For `NCCNC(=O)C(CN)(Cc1cc(Br)cc(Br)c1)Cc1cc(Br)cc(Br)c1`, the MIC in the data set on Staphylococcus aureus [1] was determined as 16 µg/mL (≈ 25.5 µM); in the data set on Escherichia coli [2] it was 16 µg/mL (≈ 25.5 µM); in data set [3], 2 µg/mL (≈ 3.19 µM); in the data set with Acinetobacter baumannii [5], 16 µg/mL (≈ 25.5 µM); with Klebsiella pneumoniae [6], 16 µg/mL (≈ 25.5 µM); in the data set on Staphylococcus aureus [7] it was 16 µg/mL (≈ 25.5 µM). Besides, the MIC in the data set on Pseudomonas aeruginosa [8] is 32 µg/mL (≈ 51 µM); in the data set on Escherichia coli [9], 8 µg/mL (≈ 12.8 µM); in the data set with Pseudomonas aeruginosa [10], > 32 µg/mL; in the data set with Pseudomonas aeruginosa [11] it was > 32 µg/mL; in the data set on Klebsiella pneumoniae [12], 16 µg/mL (≈ 25.5 µM); with Enterococcus faecium [13], 8 µg/mL (≈ 12.8 µM). Moreover, the MIC in the data set with Klebsiella pneumoniae [15] worked out at 32 µg/mL (≈ 51 µM); in the data set with Klebsiella pneumoniae [16] it was 16 µg/mL (≈ 25.5 µM); with Acinetobacter baumannii [17], 16 µg/mL (≈ 25.5 µM); in the data set on Pseudomonas aeruginosa [18] it was 4 µg/mL (≈ 6.38 µM); with Escherichia coli [19], 8 µg/mL (≈ 12.8 µM); in the data set on Acinetobacter baumannii [20] it was 32 µg/mL (≈ 51 µM). The MIC with Escherichia coli [21] and with Enterococcus faecium [22] was 8 µg/mL (≈ 12.8 µM) each time. Besides, the selectivity ratio stood at 15 in [4] and 29 in data set [14]. The EC50 (as a rule, the concentration needed to bring the measured effect to its halfway point) in the data set with Erythrocyte amounted to 58 µg/mL (≈ 92.5 µM).
